Measurements from ChEMBL document CHEMBL1140076, “Discovery and labeling of high-affinity 3,4-diarylpyrazolines as candidate radioligands for in vivo imaging of cannabinoid subtype-1 (CB1) receptors” (J Med Chem, 2008).

Key:
[1] = Biodistribution in cynomolgus monkey brain striatum assessed as standardized uptake value at 65 GBq/umol, iv after 48 mins; format: ADME, organism-based, Macaca fascicularis; details: in vivo, 0.8 h
Procedure, shortened: (§1)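 Anesthetized cynomolgus monkeys (3.4, 4.8 kg; ketamine/xylazine i.m., head in stereotactic frame). [11C] radioligand given as i.v. bolus over about 5 s: 56–100 MBq, 0.33–0.81 µg carrier. Brain scanned on ECAT EXACT HR for 93 min. Regions defined on a monkey brain atlas. Decay-corrected activity expressed as %SUV (% injected activity per g tissue × body weight).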

Pons [2] = assay: Biodistribution in cynomolgus monkey brain pons assessed as standardized uptake value at 65 GBq/umol, iv after 24 mins; format: ADME, organism-based, Macaca fascicularis; details: in vivo, 0.4 h; procedure, shortened: as §1
[3] = Biodistribution in cynomolgus monkey plasma assessed as unchanged drug level at 65 GBq/umol, iv after 45 mins; format: ADME, organism-based, Macaca fascicularis; details: read-out: Activity
Procedure, shortened: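 Venous blood (1 mL) taken 5, 15, 30 and 45 min after i.v. radioligand in anesthetized monkey. Plasma (0.5 mL) mixed with MeCN containing carrier standard and centrifuged at 2000 × g for 1 min. Supernatant counted, then analyzed by reverse-phase radio-HPLC with a MeCN/0.01 M H3PO4 gradient. Parent expressed as % of plasma radioactivity.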

[4] = Biodistribution in cynomolgus monkey brain striatum assessed as standardized uptake value at 56 GBq/umol, iv after 90 mins; format: ADME, organism-based, Macaca fascicularis; details: in vivo, 1.5 h; procedure, shortened: as §1
[5] = Biodistribution in cynomolgus monkey brain striatum assessed as standardized uptake value at 56 GBq/umol, iv after 1.5 mins; format: ADME, organism-based, Macaca fascicularis; details: in vivo, 0.025 h; procedure, shortened: as §1
Cannabinoid receptor 2 = Cannabinoid receptor 2 (Homo sapiens, UniProt P34972); assay: Binding affinity to human CB2 receptor by [35S]GTPgammaS binding assay; format: functional
Cannabinoid receptor 2, sequence (P34972 whole entry): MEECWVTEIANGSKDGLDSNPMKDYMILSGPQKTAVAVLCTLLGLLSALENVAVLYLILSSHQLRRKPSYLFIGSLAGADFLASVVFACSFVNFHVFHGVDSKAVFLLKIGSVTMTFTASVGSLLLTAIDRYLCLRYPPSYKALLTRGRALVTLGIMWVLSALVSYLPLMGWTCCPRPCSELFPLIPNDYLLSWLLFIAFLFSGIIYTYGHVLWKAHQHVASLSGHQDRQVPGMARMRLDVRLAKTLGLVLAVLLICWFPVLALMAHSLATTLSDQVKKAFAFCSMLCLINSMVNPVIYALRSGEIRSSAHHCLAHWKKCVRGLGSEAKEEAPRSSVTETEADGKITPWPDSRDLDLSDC
Procedure, shortened: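 Recombinant human CB2 membranes (7 µg/well) in buffer with 100 mM NaCl, 5 mM MgCl2, 1 mM EDTA, 50 mM HEPES, 10 µM GDP, 100 µM DTT, 0.01% BSA. Incubation 45 min at 30 °C, then filtration and scintillation counting. Nonspecific binding with 20 µM GTPγS. IC50 converted to Ki by Cheng-Prusoff; triplicates.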

Cannabinoid receptor 1 = Cannabinoid receptor 1 (Homo sapiens, UniProt P21554); assay: Binding affinity to human CB1 receptor by [35S]GTPgammaS binding assay; format: functional
Cannabinoid receptor 1, sequence (P21554 whole entry): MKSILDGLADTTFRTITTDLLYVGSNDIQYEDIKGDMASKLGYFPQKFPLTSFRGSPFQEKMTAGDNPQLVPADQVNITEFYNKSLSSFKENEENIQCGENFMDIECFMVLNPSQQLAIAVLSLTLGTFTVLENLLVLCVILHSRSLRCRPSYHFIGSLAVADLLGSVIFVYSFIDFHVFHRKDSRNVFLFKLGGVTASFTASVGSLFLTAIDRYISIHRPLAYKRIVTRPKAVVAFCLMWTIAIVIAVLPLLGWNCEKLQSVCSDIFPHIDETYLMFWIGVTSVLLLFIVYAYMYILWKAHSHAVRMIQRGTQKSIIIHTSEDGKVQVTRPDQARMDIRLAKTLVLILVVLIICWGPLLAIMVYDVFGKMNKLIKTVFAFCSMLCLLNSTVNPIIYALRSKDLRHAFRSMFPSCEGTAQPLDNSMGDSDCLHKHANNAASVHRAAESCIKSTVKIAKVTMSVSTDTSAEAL

Histamine H2 receptor = Histamine H2 receptor (Homo sapiens, UniProt P25021); assay: Displacement of [3H]tiotidine from human cloned histamine H2 receptor
Histamine H2 receptor, sequence (P25021 whole entry): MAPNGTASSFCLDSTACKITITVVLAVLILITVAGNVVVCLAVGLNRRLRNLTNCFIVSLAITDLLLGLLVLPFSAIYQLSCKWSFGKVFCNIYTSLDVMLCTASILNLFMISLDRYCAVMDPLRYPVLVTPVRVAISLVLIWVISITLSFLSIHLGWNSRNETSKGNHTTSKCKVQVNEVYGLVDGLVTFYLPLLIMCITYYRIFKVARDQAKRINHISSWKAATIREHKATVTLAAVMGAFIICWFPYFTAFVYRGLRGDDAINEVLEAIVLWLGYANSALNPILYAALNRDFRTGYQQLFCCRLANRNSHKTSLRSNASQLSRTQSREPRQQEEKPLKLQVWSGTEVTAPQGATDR

[6] = target: 5-hydroxytryptamine receptor 2A (Homo sapiens, UniProt P28223); assay: Displacement of [3H]ketanserin from human cloned 5HT2A receptor
5-hydroxytryptamine receptor 2A, sequence (P28223 whole entry): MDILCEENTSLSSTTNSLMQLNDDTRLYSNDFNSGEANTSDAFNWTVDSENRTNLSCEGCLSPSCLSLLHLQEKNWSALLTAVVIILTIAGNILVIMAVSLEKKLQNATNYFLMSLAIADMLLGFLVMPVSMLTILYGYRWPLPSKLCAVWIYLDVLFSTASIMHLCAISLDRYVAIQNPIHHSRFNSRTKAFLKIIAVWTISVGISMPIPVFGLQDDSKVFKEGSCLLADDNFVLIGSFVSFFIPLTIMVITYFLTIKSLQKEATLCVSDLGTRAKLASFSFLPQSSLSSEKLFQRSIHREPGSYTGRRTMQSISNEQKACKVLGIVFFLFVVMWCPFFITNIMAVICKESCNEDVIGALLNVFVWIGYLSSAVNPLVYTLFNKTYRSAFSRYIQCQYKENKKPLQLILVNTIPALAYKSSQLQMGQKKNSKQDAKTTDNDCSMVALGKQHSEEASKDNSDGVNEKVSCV

Histamine H3 receptor = Histamine H3 receptor (Homo sapiens, UniProt Q9Y5N1); assay: Displacement of [3H]alpha methyl histamine from human cloned histamine H3 receptor
Histamine H3 receptor, sequence (Q9Y5N1 whole entry): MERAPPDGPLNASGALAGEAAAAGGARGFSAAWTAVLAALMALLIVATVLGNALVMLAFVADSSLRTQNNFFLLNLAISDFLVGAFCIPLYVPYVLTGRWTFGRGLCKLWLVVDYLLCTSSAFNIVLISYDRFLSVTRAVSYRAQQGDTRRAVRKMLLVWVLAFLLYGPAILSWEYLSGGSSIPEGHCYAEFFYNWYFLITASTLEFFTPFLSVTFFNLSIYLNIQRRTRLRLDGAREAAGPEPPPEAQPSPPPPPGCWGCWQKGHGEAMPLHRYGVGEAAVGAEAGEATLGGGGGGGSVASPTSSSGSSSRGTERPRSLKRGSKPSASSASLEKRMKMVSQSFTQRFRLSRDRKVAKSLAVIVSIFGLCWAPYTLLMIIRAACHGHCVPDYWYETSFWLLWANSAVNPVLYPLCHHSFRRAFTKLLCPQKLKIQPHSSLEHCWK

Brain [7] = assay: Biodistribution in 1 mg/kg, iv N-(4-fluorobenzyl)-4-(3-(piperidin-1-yl)-1H-indol-1-ylsulfonyl)benzamide pretreated cynomolgus monkey brain assessed as standardized uptake value at […], iv after 15 mins; format: ADME, organism-based, Macaca fascicularis; set-up: dose 1 mg/kg, route intravenous; details: in vivo, 0.25 h
Brain [8] = assay: Biodistribution in 1 mg/kg, iv N-(4-fluorobenzyl)-4-(3-(piperidin-1-yl)-1H-indol-1-ylsulfonyl)benzamide pretreated cynomolgus monkey brain assessed as standardized uptake value at […], iv after 90 mins; format: ADME, organism-based, Macaca fascicularis; set-up: dose 1 mg/kg, route intravenous; details: in vivo, 1.5 h
Pons [9] = assay: Biodistribution in cynomolgus monkey brain pons assessed as standardized uptake value at 78 GBq/umol, iv after 24 mins; format: ADME, organism-based, Macaca fascicularis; details: in vivo, 0.4 h; procedure, shortened: as §1
[10] = Biodistribution in cynomolgus monkey brain striatum assessed as standardized uptake value at 78 GBq/umol, iv after 30 mins; format: ADME, organism-based, Macaca fascicularis; details: in vivo, 0.5 h; procedure, shortened: as §1
Pons [11] = assay: Biodistribution in cynomolgus monkey brain pons assessed as standardized uptake value at 78 GBq/umol, iv after 90 mins; format: ADME, organism-based, Macaca fascicularis; details: in vivo, 1.5 h; procedure, shortened: as §1
[12] = Biodistribution in cynomolgus monkey brain striatum assessed as standardized uptake value at 78 GBq/umol, iv after 90 mins; format: ADME, organism-based, Macaca fascicularis; details: in vivo, 1.5 h; procedure, shortened: as §1

## N#[11C]c1ccc(S(=O)(=O)/N=C(\N)N2C[C@H](c3ccccc3)C(c3ccc(Cl)cc3)=N2)cc1
[1]
  Drug uptake: 200%
Pons [2]
  Drug uptake: 125%
[3]
  remaining at 0.75 h: 50%

## N#[11C]c1ccc(S(=O)(=O)/N=C(\N)N2C[C@@H](c3ccccc3)C(c3ccc(Cl)cc3)=N2)cc1
[4]
  Drug uptake: 95%
[5]
  Drug uptake: 280%

## N#Cc1ccc(S(=O)(=O)/N=C(\N)N2C[C@H](c3ccccc3)C(c3ccc(Cl)cc3)=N2)cc1
Cannabinoid receptor 2
  IC50: > 33 µM
  Ki: > 5 µM
Cannabinoid receptor 1
  IC50: 2.8 nM
  Ki: 0.5 nM
Histamine H2 receptor
  Ki: > 10 µM
[6]
  Ki: > 7.71 µM
Histamine H3 receptor
  Ki: > 10 µM

## N/C(=N\S(=O)(=O)c1ccc(I)cc1)N1C[C@H](c2ccccc2)C(c2ccc(Cl)cc2)=N1
Cannabinoid receptor 2
  IC50: > 33 µM
  Ki: > 5 µM
Cannabinoid receptor 1
  IC50: 1.9 nM
  Ki: 0.3 nM

## N/C(=N\S(=O)(=O)c1ccc(I)cc1)N1C[C@@H](c2ccccc2)C(c2ccc(Cl)cc2)=N1
Cannabinoid receptor 2
  IC50: > 33 µM
  Ki: > 5 µM
Cannabinoid receptor 1
  IC50: 104 nM
  Ki: 17.4 nM

## N#Cc1ccc(S(=O)(=O)/N=C(\N)N2C[C@@H](c3ccccc3)C(c3ccc(Cl)cc3)=N2)cc1
Cannabinoid receptor 2
  IC50: > 33 µM
  Ki: > 5 µM
Cannabinoid receptor 1
  IC50: 100 nM
  Ki: 16.9 nM

## N#[11C]c1ccc(S(=O)(=O)/N=C(\N)N2CC(c3ccccc3)C(c3ccc(Cl)cc3)=N2)cc1 (racemic)
Brain [7]
  Drug uptake: 175%
Brain [8]
  Drug uptake: 85%
Pons [9]
  Drug uptake: 150%
[10]
  Drug uptake: 220%
Pons [11]
  Drug uptake: 124%
[12]
  Drug uptake: 180%
